{
  "source": "ChEMBL document CHEMBL2203205",
  "about": "(Eur J Med Chem, 2012)",
  "key": {"[1]": {"biological_target": "T1, Alpha-2A adrenergic receptor (Homo sapiens, UniProt P08913)", "T1 sequence (P08913 whole entry)": "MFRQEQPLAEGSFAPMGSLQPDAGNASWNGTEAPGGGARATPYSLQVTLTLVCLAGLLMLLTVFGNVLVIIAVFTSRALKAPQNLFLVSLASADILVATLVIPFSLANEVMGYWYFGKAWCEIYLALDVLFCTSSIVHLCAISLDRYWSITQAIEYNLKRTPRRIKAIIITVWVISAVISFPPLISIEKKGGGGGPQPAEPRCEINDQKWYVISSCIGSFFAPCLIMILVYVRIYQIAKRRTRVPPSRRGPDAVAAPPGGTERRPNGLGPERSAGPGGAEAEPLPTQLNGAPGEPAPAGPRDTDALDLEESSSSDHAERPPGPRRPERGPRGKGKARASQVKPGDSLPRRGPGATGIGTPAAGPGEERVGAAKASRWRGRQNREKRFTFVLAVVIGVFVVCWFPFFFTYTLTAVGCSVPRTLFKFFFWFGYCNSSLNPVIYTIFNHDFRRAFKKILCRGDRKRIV", "assay": "Inhibition of alpha2A adrenergic receptor", "outline": "(§1)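 Radioligand competition binding, run first as a single-concentration broad screen at […], then as concentration-response for follow-up targets, with the reference compound tested in parallel. Specific binding is total minus binding in excess unlabelled ligand, expressed as % of control specific binding. IC50 and Hill coefficient come from non-linear Hill-equation regression of competition curves built from mean replicate values.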"}, "[2]": {"assay": "Clearance in Sprague-Dawley rat at 3 mg/kg, iv", "format": "ADME, organism-based", "parameters": "dose 3 mg/kg, route intravenous", "conditions": "in vivo", "outline": "(§2)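 Male Sprague-Dawley rats dosed intravenously (3 mg/kg) and orally (10 mg/kg). PK parameters came from non-compartmental analysis of plasma concentration vs time curves.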"}, "[3]": {"assay": "AUC in Sprague-Dawley rat at 3 mg/kg, iv", "format": "ADME, organism-based", "parameters": "dose 3 mg/kg, route intravenous", "conditions": "plasma", "outline": "as §2"}, "[4]": {"biological_target": "T2, Alpha-1D adrenergic receptor (Homo sapiens, UniProt P25100)", "T2 sequence (P25100 whole entry)": "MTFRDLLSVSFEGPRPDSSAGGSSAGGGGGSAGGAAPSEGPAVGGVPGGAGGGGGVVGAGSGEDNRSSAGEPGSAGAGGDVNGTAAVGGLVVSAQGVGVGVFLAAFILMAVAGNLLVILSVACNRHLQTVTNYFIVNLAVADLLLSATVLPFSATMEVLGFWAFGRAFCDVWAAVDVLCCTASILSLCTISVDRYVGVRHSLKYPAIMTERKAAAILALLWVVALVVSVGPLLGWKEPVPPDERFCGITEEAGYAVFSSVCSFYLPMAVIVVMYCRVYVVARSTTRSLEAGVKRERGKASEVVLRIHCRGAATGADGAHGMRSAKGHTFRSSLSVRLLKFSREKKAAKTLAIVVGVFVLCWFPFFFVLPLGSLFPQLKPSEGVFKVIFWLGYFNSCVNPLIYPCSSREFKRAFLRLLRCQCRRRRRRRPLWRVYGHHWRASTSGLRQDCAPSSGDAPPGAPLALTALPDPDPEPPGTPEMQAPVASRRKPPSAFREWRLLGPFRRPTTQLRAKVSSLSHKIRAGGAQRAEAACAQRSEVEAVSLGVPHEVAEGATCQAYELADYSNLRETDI", "assay": "Inhibition of alpha1D adrenergic receptor", "outline": "as §1"}, "[5]": {"biological_target": "T3, Alpha-2B adrenergic receptor (Homo sapiens, UniProt P18089)", "T3 sequence (P18089 whole entry)": "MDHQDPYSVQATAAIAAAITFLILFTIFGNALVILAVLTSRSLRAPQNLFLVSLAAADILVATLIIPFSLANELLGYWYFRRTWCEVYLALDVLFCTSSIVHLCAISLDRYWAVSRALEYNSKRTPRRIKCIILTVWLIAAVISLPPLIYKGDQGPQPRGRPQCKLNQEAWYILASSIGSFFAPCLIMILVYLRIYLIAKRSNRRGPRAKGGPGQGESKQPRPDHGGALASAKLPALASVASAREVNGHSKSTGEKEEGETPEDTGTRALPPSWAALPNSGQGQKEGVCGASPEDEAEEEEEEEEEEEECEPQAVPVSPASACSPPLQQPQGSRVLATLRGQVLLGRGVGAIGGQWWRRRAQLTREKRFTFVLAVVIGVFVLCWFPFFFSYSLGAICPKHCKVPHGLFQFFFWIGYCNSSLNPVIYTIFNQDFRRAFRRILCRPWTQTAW", "assay": "Inhibition of alpha2B adrenergic receptor", "outline": "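Binding assay from a broad screen, with a reference compound tested concurrently. Specific binding was total minus nonspecific binding (excess unlabelled ligand). IC50 and Hill coefficient came from non-linear regression of competition curves using mean replicate values.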"}, "[6]": {"biological_target": "Voltage-gated inwardly rectifying potassium channel KCNH2 (Homo sapiens, UniProt Q12809)", "sequence (Q12809 whole entry, the tested form may be a part)": "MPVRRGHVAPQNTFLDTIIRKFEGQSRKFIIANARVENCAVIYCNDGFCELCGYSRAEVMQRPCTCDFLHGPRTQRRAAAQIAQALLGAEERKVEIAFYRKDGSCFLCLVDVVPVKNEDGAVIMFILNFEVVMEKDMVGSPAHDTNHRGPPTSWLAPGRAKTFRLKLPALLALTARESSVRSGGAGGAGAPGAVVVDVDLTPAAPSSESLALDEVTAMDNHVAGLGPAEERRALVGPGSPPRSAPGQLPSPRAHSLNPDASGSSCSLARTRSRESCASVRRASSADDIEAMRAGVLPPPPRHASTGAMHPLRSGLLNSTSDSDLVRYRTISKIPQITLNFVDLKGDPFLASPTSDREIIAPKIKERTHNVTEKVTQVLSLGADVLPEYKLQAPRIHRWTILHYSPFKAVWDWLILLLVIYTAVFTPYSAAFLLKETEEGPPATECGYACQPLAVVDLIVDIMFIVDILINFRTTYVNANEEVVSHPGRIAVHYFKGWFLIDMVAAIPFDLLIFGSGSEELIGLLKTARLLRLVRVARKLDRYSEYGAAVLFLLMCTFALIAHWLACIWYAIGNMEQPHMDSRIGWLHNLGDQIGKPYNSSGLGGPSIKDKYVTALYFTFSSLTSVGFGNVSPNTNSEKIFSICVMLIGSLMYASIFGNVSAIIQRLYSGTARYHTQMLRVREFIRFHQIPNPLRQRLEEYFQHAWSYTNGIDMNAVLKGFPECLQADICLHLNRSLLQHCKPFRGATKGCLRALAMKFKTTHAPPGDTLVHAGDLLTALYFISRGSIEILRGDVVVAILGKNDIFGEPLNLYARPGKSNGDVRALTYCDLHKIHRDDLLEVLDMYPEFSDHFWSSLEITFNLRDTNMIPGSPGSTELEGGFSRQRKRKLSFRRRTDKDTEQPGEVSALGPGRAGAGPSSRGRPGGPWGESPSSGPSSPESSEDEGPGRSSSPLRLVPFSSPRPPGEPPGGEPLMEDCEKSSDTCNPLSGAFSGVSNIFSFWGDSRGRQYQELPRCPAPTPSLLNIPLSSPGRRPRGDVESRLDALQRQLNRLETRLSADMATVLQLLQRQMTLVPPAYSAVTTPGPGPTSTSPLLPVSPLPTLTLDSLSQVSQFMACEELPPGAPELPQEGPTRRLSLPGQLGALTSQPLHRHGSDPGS", "assay": "Inhibition of human recombinant ERG expressed in HEK293 cells after 5 to 10 mins by conventional whole-cell patch clamp assay", "format": "cell-based", "outline": "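Conventional whole-cell patch clamp on HEK-293 cells stably expressing hERG, cultured 1–7 days in DMEM/GlutaMax-1 + 10% FBS on collagen-coated dishes. Holding potential was −80 mV. Compound was superfused 5–10 min per concentration at rt (22–24 °C). Tail current amplitude was measured before and after superfusion. IC50 came from a logistic fit of the concentration-response.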"}, "[7]": {"biological_target": "T4, Muscarinic acetylcholine receptor M1 (Homo sapiens, UniProt P11229)", "T4 sequence (P11229 whole entry)": "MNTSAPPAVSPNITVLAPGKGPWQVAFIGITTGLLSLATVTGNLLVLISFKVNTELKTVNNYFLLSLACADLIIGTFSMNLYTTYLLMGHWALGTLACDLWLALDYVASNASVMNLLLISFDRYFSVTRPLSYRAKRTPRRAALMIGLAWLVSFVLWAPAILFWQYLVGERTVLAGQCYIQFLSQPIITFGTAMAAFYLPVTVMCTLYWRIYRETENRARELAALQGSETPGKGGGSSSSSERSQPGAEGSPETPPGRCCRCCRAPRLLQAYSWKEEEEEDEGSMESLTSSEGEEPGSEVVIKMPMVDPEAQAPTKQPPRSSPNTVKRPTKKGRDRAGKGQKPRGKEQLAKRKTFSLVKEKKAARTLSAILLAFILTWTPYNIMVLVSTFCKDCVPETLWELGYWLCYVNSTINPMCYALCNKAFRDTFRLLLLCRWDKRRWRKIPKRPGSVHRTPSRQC", "assay": "Inhibition of muscarinic M1 receptor", "outline": "as §1"}, "Cytochrome P450 2D6": {"biological_target": "Cytochrome P450 2D6 (Homo sapiens, UniProt P10635)", "sequence (P10635 whole entry)": "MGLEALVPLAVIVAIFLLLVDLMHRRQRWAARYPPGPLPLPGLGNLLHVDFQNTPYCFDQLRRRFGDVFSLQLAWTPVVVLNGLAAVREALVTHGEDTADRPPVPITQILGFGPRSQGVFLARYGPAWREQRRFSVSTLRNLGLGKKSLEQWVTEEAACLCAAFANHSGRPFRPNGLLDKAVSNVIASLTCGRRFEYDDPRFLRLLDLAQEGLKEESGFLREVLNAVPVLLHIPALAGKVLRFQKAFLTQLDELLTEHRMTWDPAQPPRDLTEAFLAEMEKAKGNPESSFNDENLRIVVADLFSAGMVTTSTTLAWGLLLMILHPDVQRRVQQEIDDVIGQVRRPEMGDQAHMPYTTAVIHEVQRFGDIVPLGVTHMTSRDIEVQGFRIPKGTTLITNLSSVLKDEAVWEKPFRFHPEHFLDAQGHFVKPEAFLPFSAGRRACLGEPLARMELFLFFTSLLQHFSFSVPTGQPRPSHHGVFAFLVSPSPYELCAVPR", "assay": "Inhibition of human CYP2D6", "format": "ADME"}, "[8]": {"assay": "Oral bioavailability in Sprague-Dawley rat at 10 mg/kg", "format": "ADME, organism-based", "conditions": "in vivo", "outline": "as §2"}},
  "data": [
    {"smiles": "N=C(Nc1ccc2c(c1)CCN2C1CCNCC1)c1cccs1", "values": [
      {"measurement": "IC50", "setting": "[1]", "result": 24, "unit": "µM"},
      {"measurement": "clearance", "setting": "[2]", "result": 420, "unit": "mL/min/kg"},
      {"measurement": "AUC", "setting": "[3]", "result": 95.2, "unit": "ng·h/mL"},
      {"measurement": "IC50", "setting": "[4]", "result": 2.2, "unit": "µM"},
      {"measurement": "IC50", "setting": "[5]", "result": 32, "unit": "µM"},
      {"measurement": "IC50", "setting": "[6]", "result": "> 100", "unit": "µM"},
      {"measurement": "IC50", "setting": "[7]", "result": 8.6, "unit": "µM"},
      {"measurement": "IC50", "setting": "Cytochrome P450 2D6", "result": 0.75, "unit": "µM"},
      {"measurement": "bioavailability", "setting": "[8]", "result": 91, "unit": "%"}
    ]}
  ]
}
